From ChEMBL document CHEMBL1140997 (Bioorg Med Chem, 2009)

Legend:
[1] = Inhibition of TNFalpha induced NF-kappaB activation in human 293 cells after 24 hrs by luciferase reporter gene assay; assay type: cell-based; conditions: HEK293, 24 h
How it was run: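 Cells incubated 24 h with TNFα (20 ng/ml) and test compounds, PBS-washed, lysed 10 min, luciferase read. Screen at 20 µg/ml; active compounds then run as dose-response in duplicate. Values are % of TNFα-treated control; IC50 from five serial dilutions, mean of two experiments.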

[2] = biological target: Prostaglandin G/H synthase 1 (Homo sapiens, UniProt P23219); test: Inhibition of COX1
Prostaglandin G/H synthase 1, sequence (P23219 whole entry): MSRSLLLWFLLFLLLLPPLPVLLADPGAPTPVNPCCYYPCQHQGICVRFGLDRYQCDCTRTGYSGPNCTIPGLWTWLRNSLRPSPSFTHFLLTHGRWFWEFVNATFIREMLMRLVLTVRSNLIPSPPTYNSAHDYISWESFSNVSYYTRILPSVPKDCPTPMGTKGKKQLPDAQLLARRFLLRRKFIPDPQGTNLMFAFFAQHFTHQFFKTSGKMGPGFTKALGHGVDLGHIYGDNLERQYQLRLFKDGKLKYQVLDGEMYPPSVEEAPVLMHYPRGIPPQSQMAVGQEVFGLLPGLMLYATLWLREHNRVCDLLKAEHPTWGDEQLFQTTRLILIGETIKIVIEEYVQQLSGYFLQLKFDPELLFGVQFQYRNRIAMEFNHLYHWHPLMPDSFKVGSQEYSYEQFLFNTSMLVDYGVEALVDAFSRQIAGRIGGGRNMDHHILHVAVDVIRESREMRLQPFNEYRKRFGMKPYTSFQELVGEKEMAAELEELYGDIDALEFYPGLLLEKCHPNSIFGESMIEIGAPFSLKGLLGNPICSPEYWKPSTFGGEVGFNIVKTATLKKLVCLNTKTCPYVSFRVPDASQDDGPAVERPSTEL
How it was run: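 Reaction in 100 mM Tris-HCl pH 8.0 containing 1 µM heme, 500 µM phenol and 300 µM epinephrine, with enough COX-1 to make 150 ng/ml PGE2. Started with arachidonic acid (10 µM final), 10 min at room temperature, stopped into indomethacin. PGE2 measured by ELISA against a PGE2 standard curve. Values are % of solvent control; IC50 from four serial dilutions, mean of two experiments.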

[3] = biological target: T1, Prostaglandin G/H synthase 2 (Homo sapiens, UniProt P35354); test: Inhibition of COX2
T1 sequence (P35354 whole entry): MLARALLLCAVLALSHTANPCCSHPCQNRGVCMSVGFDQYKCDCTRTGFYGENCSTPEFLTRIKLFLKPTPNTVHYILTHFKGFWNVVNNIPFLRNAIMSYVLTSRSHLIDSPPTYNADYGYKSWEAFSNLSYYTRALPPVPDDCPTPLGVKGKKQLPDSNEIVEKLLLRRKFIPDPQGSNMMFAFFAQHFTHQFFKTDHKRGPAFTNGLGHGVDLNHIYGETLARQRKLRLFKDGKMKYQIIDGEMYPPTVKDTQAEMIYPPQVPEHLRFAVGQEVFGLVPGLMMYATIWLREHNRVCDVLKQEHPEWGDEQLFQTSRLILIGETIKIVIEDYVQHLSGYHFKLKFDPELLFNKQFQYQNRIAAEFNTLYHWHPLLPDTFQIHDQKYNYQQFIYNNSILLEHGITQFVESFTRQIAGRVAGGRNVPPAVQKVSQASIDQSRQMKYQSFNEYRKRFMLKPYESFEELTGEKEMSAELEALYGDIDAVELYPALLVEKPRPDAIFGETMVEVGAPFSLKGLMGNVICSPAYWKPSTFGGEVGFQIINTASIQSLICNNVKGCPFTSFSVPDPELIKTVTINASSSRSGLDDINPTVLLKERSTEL

IC50 [1] [µM] | IC50 [2] [µM] | IC50 [3] [µM] | Structure (SMILES)
37.5 |  |  | COc1cc(/C=C/c2ccc(F)cc2)cc(OC)c1
 | 10 | 5.94 | COc1cc(/C=C/c2ccc([N+](=O)[O-])cc2)cc(OC)c1
12.2 |  |  | COc1ccc(/C=C/c2ccc(O)c(O)c2)cc1
52 |  |  | COc1ccc(/C=C/c2ccc(OC)c(OC)c2)cc1
12.7 |  |  | Oc1ccc(/C=C/c2ccc(O)c(O)c2)cc1
39 | 3 |  | COc1cc(/C=C(/c2ccc(F)cc2)C(F)(F)F)cc(OC)c1
 | 0.99 |  | CC/C(=C\c1ccc(C(F)(F)F)cc1)c1cc(O)cc(O)c1
37.5 |  |  | C/C(=C\c1ccc(O)c(O)c1)c1ccc(Cl)cc1
52.1 | 51.3 |  | Oc1cc(O)cc(/C=C/c2ccc(F)cc2)c1
38.8 | 3.2 |  | COc1ccc(/C=C/c2cccc(F)c2)cc1OC
10.3 | 11.5 |  | Oc1ccc(/C=C/c2cccc(F)c2)cc1O
 | 4.9 | 2.54 | C/C(=C\c1cc(O)cc(O)c1)c1cccc(F)c1
 | 7.4 | 2.2 | CC/C(=C\c1ccc(N(C)C)cc1)c1cc(O)cc(O)c1
27.2 |  |  | CC/C(=C\c1cc(OC)cc(OC)c1)c1ccc(OC)c(OC)c1
38.3 | 11.6 |  | CC/C(=C\c1cc(O)cc(O)c1)c1ccc(Cl)cc1
25.7 | 3.5 | 17.7 | CC/C(=C\c1cc(O)cc(O)c1)c1cccc(F)c1
 | 30.5 | 14.8 | CC/C(=C\c1cc(O)cc(O)c1)c1ccc(N(C)C)cc1
18.8 |  |  | COc1cc(/C=C/c2ccc3ccccc3c2)cc(OC)c1
17.3 |  |  | COc1cccc(/C=C/c2ccc(OC)c(OC)c2)c1
17.9 |  |  | Oc1ccc(/C=C/c2ccc(F)cc2)cc1O
34.7 |  |  | COc1ccc(/C=C/c2ccc(N(C)C)cc2)cc1OC
 | 1.9 | 1.57 | C/C(=C\c1cc(O)cc(O)c1)c1ccc(O)cc1
34.2 | 0.97 |  | C/C(=C\c1cc(O)cc(O)c1)c1ccc(C(F)(F)F)cc1
14.8 |  |  | Oc1ccc(/C=C/c2ccc(C(F)(F)F)cc2)cc1O
6.91 |  |  | Oc1ccc(/C=C/c2ccc3ccccc3c2)cc1O
37.8 |  |  | COc1ccc(/C(=C/c2cc(OC)cc(OC)c2)C(F)(F)F)cc1
 | 7.8 |  | COc1ccc(/C=C(/c2cc(OC)cc(OC)c2)C(F)(F)F)cc1

IC50 [1] [µM] | IC50 [2] [µM] | IC50 [3] [µM] | Structure (SMILES)
35.2 | 12.4 | 16 | COc1ccc(/C(C)=C/c2cc(O)cc(O)c2)cc1
27.1 |  |  | COc1ccc(/C(C)=C/c2cc(OC)cc(OC)c2)cc1
48.2 |  |  | COc1ccc(/C(C)=C/c2ccc3ccccc3c2)cc1
13.1 | 11.4 |  | COc1ccc(/C(C)=C/c2cc(O)cc(O)c2)cc1OC
39.2 | 5.3 |  | C/C(=C\c1cc(O)cc(O)c1)c1ccc(Cl)cc1
 |  | 1.74 | C/C(=C\c1ccc(C(F)(F)F)cc1)c1ccc(O)c(O)c1
42.3 |  |  | C/C(=C\c1ccc2ccccc2c1)c1cc(O)cc(O)c1
 | 18.4 |  | Oc1cc(O)cc(/C=C/c2ccc3ccccc3c2)c1
 | 10.9 |  | C/C(=C\c1ccc(C(F)(F)F)cc1)c1cc(O)cc(O)c1
 | 5.4 |  | CC/C(=C\c1cccc(F)c1)c1cc(O)cc(O)c1
 | 10.7 | 1.74 | C/C(=C\c1ccc(N(C)C)cc1)c1cc(O)cc(O)c1
31.9 |  |  | COc1cc(/C=C(/c2cccc(C(F)(F)F)c2)C(F)(F)F)cc(OC)c1
25.5 |  |  | COc1ccc(/C=C(/c2cccc(C(F)(F)F)c2)C(F)(F)F)cc1OC
 | 16.5 | 0.82 | Oc1cc(O)cc(/C=C/c2cccc(F)c2)c1
12.9 | 29.7 |  | Oc1cc(O)cc(/C=C/c2ccc(C(F)(F)F)cc2)c1
 | 2.2 | 31.6 | O=[N+]([O-])c1ccc(/C=C/c2cc(O)cc(O)c2)cc1
 | 17.8 |  | CN(C)c1ccc(/C=C/c2cc(O)cc(O)c2)cc1
 | 36.3 | 0.47 | C/C(=C\c1ccc(C(F)(F)F)cc1)c1ccc(O)cc1
26.2 | 1.9 | 1.78 | C/C(=C\c1ccc(O)cc1)c1cc(O)cc(O)c1
 | 10.6 | 12.8 | COc1ccc(/C=C(\C)c2cc(O)cc(O)c2)cc1OC
21.3 |  |  | C/C(=C\c1ccc(O)c(O)c1)c1ccc(O)cc1
 | 32.6 |  | COc1cc(/C=C(\C)c2ccc(C(F)(F)F)cc2)cc(OC)c1
 | 10.5 |  | C/C(=C\c1cccc(F)c1)c1cc(O)cc(O)c1
 | 0.17 | 3.3 | CC/C(=C\c1cc(O)cc(O)c1)c1ccc2ccccc2c1
 | 9.7 |  | CC/C(=C\c1ccc(OC)c(OC)c1)c1cc(O)cc(O)c1
19.5 | 0.7 | 0.82 | COc1cc(/C=C/c2ccc(O)cc2)cc(OC)c1 [PTEROSTILBENE]
16.1 |  |  | Oc1ccc(/C=C/c2cc(O)cc(O)c2)cc1 [RESVERATROL]

Structure (SMILES) | IC50 [1] [µM] | IC50 [2] [µM] | IC50 [3] [µM]
COc1ccc(/C=C/c2cc(O)cc(O)c2)cc1 [RESVERATROL 4'-METHYL ETHER] |  | 25.8 | 19.6
COc1ccc(/C=C/c2cc(OC)cc(OC)c2)cc1 [TRISMETHOXYRESVERATROL] | 28.3 |  | 
